ChEMBL document CHEMBL1155099, “Natural products in parallel synthesis: triazole libraries of nonactic acid” (2008)
Calls of active or inactive are those of the source.

Legend:
Type in all cases: functional, organism-based
[1] = test system: Bacillus anthracis; assay: Antibacterial activity against Bacillus anthracis at 1mM by almar blue dye reduction assay
[2] = test system: Bacillus cereus; assay: Antibacterial activity against Bacillus cereus at 1 mM by almar blue dye reduction assay
Method in brief: (§1)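 Single-point primary screen at 1 mM using Alamar Blue dye reduction as the growth read-out.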

[3] = test system: Bacillus subtilis; assay: Antibacterial activity against Bacillus subtilis at 1 mM by almar blue dye reduction assay; method in brief: as §1
[4] = test system: Staphylococcus aureus; assay: Antibacterial activity against Staphylococcus aureus at 1 mM by almar blue dye reduction assay; method in brief: as §1
[5] = test system: Escherichia coli; assay: Antibacterial activity against Escherichia coli at 1 mM by almar blue dye reduction assay; method in brief: as §1
[6] = test system: Pseudomonas aeruginosa; assay: Antibacterial activity against Pseudomonas aeruginosa at 1 mM by almar blue dye reduction assay; method in brief: as §1
[7] = test system: Candida albicans; assay: Antifungal activity against Candida albicans at 1 mM by almar blue dye reduction assay; method in brief: as §1
[8] = test system: Cryptococcus neoformans; assay: Antifungal activity against Cryptococcus neoformans at 1 mM by almar blue dye reduction assay; method in brief: as §1
[9] = test system: Saccharomyces cerevisiae; assay: Antifungal activity against Saccharomyces cerevisiae at 1 mM by almar blue dye reduction assay; method in brief: as §1

Measured: Activity

CC(C)NC(=O)[C@H](C)[C@H]1CCC(C[C@@H](C)n2cc(C#Cc3ccccc3[N+](=O)[O-])nn2)O1 (single isomer, unassigned)
inactive: all assays above

CCCNC(=O)NCC#Cc1cn([C@H](C)CC2CCC([C@@H](C)C(=O)N(CC)CC)O2)nn1 (single isomer, unassigned)
inactive: all assays above

COc1cccc(OCC#Cc2cn([C@H](C)C[C@@H]3CC[C@H]([C@@H](C)C(=O)N4CCN(CC5CCCO5)CC4)O3)nn2)c1OC (stereo partly drawn)
inactive: all assays above

Cc1cccc(NC(=O)OCC#Cc2cn([C@H](C)CC3CCC([C@@H](C)C(=O)N4CCCC4)O3)nn2)c1 (single isomer, unassigned)
inactive: all assays above

CCN(CC)C(=O)[C@H](C)[C@H]1CC[C@@H](C[C@@H](C)n2cc(C#Cc3ccccc3)nn2)O1
inactive: all assays above

C[C@H](C[C@@H]1CC[C@H]([C@@H](C)C(=O)N2CCCC2)O1)n1cc(C#Cc2ccc(Oc3ccccc3)cc2)nn1
inactive: all assays above

COCC#Cc1cn([C@H](C)C[C@@H]2CC[C@H]([C@@H](C)C(=O)N3CCN(CC4CCCO4)CC3)O2)nn1 (stereo partly drawn)
inactive: all assays above
